In ChEMBL document CHEMBL1125694, “Fluorinated sugar analogues of potential anti-HIV-1 nucleosides” (J Med Chem, 1991) one finds IC50 and Activity data, which are given here for 43 compounds.

What all share (format): functional, cell-based
The subject of assay [1] is HL-60. Kind of assay: Inhibition of human promyelocytic leukemic cell (HL-60) by […]-microculture tetrazolium assay. In short, it runs like this:
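HL-60 cells exposed 4 days to five or six concentrations of each nucleoside, in duplicate. Then PMS-XTT mixture (0.075 mM PMS with 1 mg/mL XTT) added for 6 h at 37 °C. Absorbance at 450 and 630 nm. Median inhibitory concentration (IC50) derived.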

The test system of assay [2] is H9. Briefly: Anti-HIV activity in H9 cell line; Not active. To be noted: Homo sapiens.
The subject of assay [3] is HL-60. Briefly: Inhibition of human promyelocytic leukemic cell (HL-60) trypan blue exclusion assay. In short, it runs like this: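 HL-60 growth inhibition by trypan blue exclusion, five or six concentrations per nucleoside, in duplicate. Median inhibitory concentration (IC50) derived.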
The test system of assay [4] is H9. Briefly: Compound was tested for anti-HIV activity in H9 cell line; Not active. To be noted: Homo sapiens.
Another assay relates to MT4. Kind of assay: Compound was tested for anti-HIV activity in MT-4 cell line; Not active. To be noted: Homo sapiens.
Assay [5] relates to H9. Briefly: Compound was tested for anti-HIV activity in H9 cell line; Active. To be noted: Homo sapiens.

Calls of active or inactive are those of the source. No cut-off for these calls is given here.

What is called IC50 is the concentration that gives 50% inhibition. For the compound `Cc1cn2c(nc1=O)O[C@@H]1C[C@H]2O[C@@H]1COS(C)(=O)=O`, the IC50 in the assay on HL-60 [1] and with HL-60 [3] was more than 1 mM throughout. For the same compound, the result with H9 [2] was inactive.
For `Cc1cn(C2OC(COC(c3ccccc3)(c3ccccc3)c3ccccc3)C(F)C2O)c(=O)[nH]c1=O` (centres undefined), the IC50 in the assay with HL-60 [1] and in the assay on HL-60 [3] was more than 1 mM throughout. Besides, the outcome in the assay on H9 [2] was inactive.
Regarding `Cc1cn(C2OC(COC(c3ccccc3)(c3ccccc3)c3ccccc3)C(N=[N+]=[N-])C2O)c(=O)[nH]c1=O` (centres undefined), the IC50 with HL-60 [1] and in the assay on HL-60 [3] was more than 1 mM in each case. Also, the result with H9 [2] was inactive.
For the compound `Cc1cn([C@@H]2O[C@H](CO)[C@@H](OC(c3ccccc3)(c3ccccc3)c3ccccc3)[C@H]2OC(c2ccccc2)(c2ccccc2)c2ccccc2)c(=O)[nH]c1=O`, the IC50 in the assay on HL-60 [1] and with HL-60 [3] was more than 1 mM in each case. Further, the outcome with H9 [4] was inactive.
Turning to `Cc1cn(C2OC(CO)C[C@@H]2F)c(=O)[nH]c1=O` (some centres undefined), the IC50 in the assay on HL-60 [1] and with HL-60 [3] was more than 1 mM each time. Further, the result in the assay with H9 [2] was inactive.
Take `Cc1cn([C@@H]2O[C@H](COC(c3ccccc3)(c3ccccc3)c3ccccc3)[C@H](O)[C@H]2F)c(=O)[nH]c1=O`: the IC50 with HL-60 [1] and with HL-60 [3] was more than 1 mM each time. Also, in the assay on H9 [2], the outcome was inactive.
As for `Cc1cn(C2CC(F)C(COS(C)(=O)=O)O2)c(=O)[nH]c1=O` (centres undefined), the IC50 with HL-60 [1] and with HL-60 [3] was more than 1 mM throughout. Moreover, the outcome in the assay on H9 [2] was inactive.
For `Cc1cn([C@@H]2O[C@H](CO)C=C2F)c(=O)[nH]c1=O`, the IC50 with HL-60 [1] and with HL-60 [3] was more than 1 mM throughout. The result in the assay on H9 [2] was inactive.
For the compound `Cc1cn(C2OC(COC(c3ccccc3)(c3ccccc3)c3ccccc3)C(F)C2F)c(=O)[nH]c1=O` (centres undefined), the IC50 in the assay with HL-60 [1] and with HL-60 [3] was more than 1 mM each time. The outcome in the assay on H9 [2] was inactive.
In the case of `Cc1cn([C@@H]2O[C@H](CO)[C@@H](N=[N+]=[N-])[C@@H]2F)c(=O)[nH]c1=O`, the result in the assay on H9 [2] and in the assay with MT4 was inactive.
Consider `Cc1cn2c(nc1=O)O[C@H]1[C@H](OC(=S)n3ccnc3)[C@@H](COC(c3ccccc3)(c3ccccc3)c3ccccc3)O[C@H]12`, for which the IC50 with HL-60 [1] and with HL-60 [3] was more than 1 mM each time. Also, the outcome in the assay on H9 [2] was inactive.
For `Cc1cn(C2OC(COC(c3ccccc3)(c3ccccc3)c3ccccc3)C(F)C2N=[N+]=[N-])c(=O)[nH]c1=O` (centres undefined), the IC50 in the assay on HL-60 [1] and with HL-60 [3] was more than 1 mM each time. Also, the outcome with H9 [2] was inactive.
With `Cc1cn(C2OC(COC(c3ccccc3)(c3ccccc3)c3ccccc3)CC2F)c(=O)nc1-n1cncn1` (centres undefined), the IC50 with HL-60 [1] and in the assay with HL-60 [3] was more than 1 mM throughout. In addition, the outcome in the assay with H9 [2] was inactive.
In the case of `Cc1cn2c(nc1=O)O[C@H]1[C@H](O)[C@@H](COC(c3ccccc3)(c3ccccc3)c3ccccc3)O[C@H]12`, the IC50 in the assay on HL-60 [1] and with HL-60 [3] was more than 1 mM throughout. Besides, in the assay on H9 [2], the outcome was inactive.
Regarding `Cc1cn(C2OC(COC(c3ccccc3)(c3ccccc3)c3ccccc3)CC2F)c(=O)nc1N` (centres undefined), the IC50 with HL-60 [1] and in the assay with HL-60 [3] was more than 1 mM in each case. Also, the result in the assay on H9 [2] was inactive.
On to `Cc1cn([C@@H]2O[C@H](COC(=O)c3ccccc3)[C@@H](OS(C)(=O)=O)[C@@H]2F)c(=O)[nH]c1=O`, for which the IC50 with HL-60 [1] and in the assay on HL-60 [3] was more than 1 mM throughout. The result with H9 [2] was inactive.
Regarding `Cc1cn([C@@H]2O[C@H](CO)[C@@H](N=[N+]=[N-])[C@H]2F)c(=O)[nH]c1=O`, the IC50 in the assay with HL-60 [1] and in the assay with HL-60 [3] was more than 1 mM in each case. In addition, the result in the assay with H9 [2] was inactive.
On to `Cc1cn([C@@H]2O[C@H](CO)[C@@H](F)[C@H]2N=[N+]=[N-])c(=O)[nH]c1=O`, for which the IC50 in the assay on HL-60 [1] and in the assay with HL-60 [3] was more than 1 mM throughout. Besides, the result with H9 [2] was inactive.
On to `Cc1cn2c(nc1=O)OC1CC(COC(c3ccccc3)(c3ccccc3)c3ccccc3)OC12` (centres undefined), for which the IC50 in the assay with HL-60 [1] and in the assay with HL-60 [3] was more than 1 mM throughout. Moreover, in the assay with H9 [2], the result was inactive.
With `Cc1cn(C2OC(COC(=O)c3ccccc3)C(F)C2F)c(=O)[nH]c1=O` (centres undefined), the IC50 in the assay on HL-60 [1] and in the assay with HL-60 [3] was more than 1 mM in each case. Besides, the result with H9 [2] was inactive.
In the case of `Cc1cn2c(nc1=O)O[C@@H]1[C@H](F)[C@H]2O[C@@H]1COC(c1ccccc1)(c1ccccc1)c1ccccc1`, the IC50 with HL-60 [1] and with HL-60 [3] was more than 1 mM in each case. In addition, the result with H9 [2] was inactive.
For the compound `Cc1cn([C@@H]2O[C@H](COC(c3ccccc3)(c3ccccc3)c3ccccc3)[C@@H](OS(C)(=O)=O)[C@@H]2F)c(=O)[nH]c1=O`, the IC50 with HL-60 [1] and in the assay on HL-60 [3] was more than 1 mM in each case. Moreover, the outcome with H9 [2] was inactive.
Turning to `Cc1cn([C@@H]2O[C@H](CO)C[C@H]2F)c(=O)nc1N`, the IC50 in the assay on HL-60 [1] and in the assay with HL-60 [3] was more than 1 mM each time. Besides, the outcome in the assay on H9 [2] was inactive.
For the compound `Cc1cn(C2OC(COC(c3ccccc3)(c3ccccc3)c3ccccc3)CC2O)c(=O)[nH]c1=O` (centres undefined), the IC50 with HL-60 [1] and with HL-60 [3] was more than 1 mM throughout. For the same compound, the result with H9 [2] was inactive.
For the compound `Cc1cn([C@@H]2O[C@H](CO)[C@@H](F)[C@H]2F)c(=O)[nH]c1=O`, the IC50 in the assay with HL-60 [1] and with HL-60 [3] was more than 1 mM throughout. In addition, in the assay on H9 [2], the result was inactive.
Take `Cc1cn([C@@H]2O[C@H](COC(c3ccccc3)(c3ccccc3)c3ccccc3)[C@H](O)[C@H]2N=[N+]=[N-])c(=O)[nH]c1=O`: the IC50 in the assay on HL-60 [1] and in the assay with HL-60 [3] was more than 1 mM in each case. Moreover, the result in the assay with H9 [2] was inactive.
In the case of `Cc1cn([C@H]2C[C@H](OS(C)(=O)=O)[C@@H](COS(C)(=O)=O)O2)c(=O)[nH]c1=O`, the IC50 with HL-60 [1] and in the assay with HL-60 [3] was more than 1 mM each time. Besides, in the assay with H9 [2], the result was inactive.
`Cc1cn(C2OC(COC(c3ccccc3)(c3ccccc3)c3ccccc3)C(N=[N+]=[N-])C2F)c(=O)[nH]c1=O` (centres undefined): the IC50 in the assay on HL-60 [1] and with HL-60 [3] was more than 1 mM each time. Besides, in the assay on H9 [2], the outcome was inactive.
For `CC(=O)OCC1OC(n2cc(C)c(=O)[nH]c2=O)CC1F` (centres undefined), the IC50 in the assay on HL-60 [1] and in the assay with HL-60 [3] was more than 1 mM in each case. In addition, the outcome with H9 [2] was inactive.
Take `Nc1ccn([C@@H]2O[C@H](CO)C[C@@H]2F)c(=O)n1`: in the assay with H9 [5], the result was Active.
Regarding `Cc1cn([C@@H]2O[C@H](COC(c3ccccc3)(c3ccccc3)c3ccccc3)[C@@H](OS(C)(=O)=O)[C@H]2OS(C)(=O)=O)c(=O)[nH]c1=O`, the IC50 in the assay on HL-60 [1] and in the assay on HL-60 [3] was more than 1 mM in each case. The result with H9 [2] was inactive.
Turning to `Cc1cn([C@@H]2O[C@H](CO)[C@@H](O)[C@@H]2O)c(=O)[nH]c1=O`, the IC50 in the assay with HL-60 [1] and in the assay with HL-60 [3] was more than 1 mM in each case. The result in the assay with H9 [2] was inactive.
Turning to `Cc1cn([C@@H]2O[C@H](COC(=O)c3ccccc3)[C@@H](O)[C@@H]2F)c(=O)[nH]c1=O`, the IC50 with HL-60 [1] and in the assay on HL-60 [3] was more than 1 mM in each case. Further, the result in the assay with H9 [2] was inactive.
For the compound `Cc1cn([C@@H]2O[C@H](CO)[C@@H](F)[C@@H]2F)c(=O)[nH]c1=O`, the IC50 in the assay on HL-60 [1] and in the assay on HL-60 [3] was more than 1 mM throughout. In the assay with H9 [2], the outcome was inactive.
As for `Cc1cn([C@@H]2O[C@H](CO)[C@@H](O)[C@@H]2F)c(=O)[nH]c1=O` [5-METHYL-2'-FLUOROARAURACIL], the IC50 in the assay with HL-60 [1] and in the assay on HL-60 [3] was more than 1 mM each time. For the same compound, in the assay on H9 [2], the result was inactive.
`Cc1cn([C@@H]2O[C@H](COC(c3ccccc3)(c3ccccc3)c3ccccc3)C[C@H]2F)c(=O)[nH]c1=O`: the IC50 in the assay on HL-60 [1] and in the assay on HL-60 [3] was more than 1 mM throughout. For the same compound, the result in the assay with H9 [2] was inactive.
`Cc1cn2c(nc1=O)O[C@@H]1C[C@H]2O[C@@H]1CO`: the IC50 in the assay on HL-60 [1] and in the assay with HL-60 [3] was more than 1 mM throughout. For the same compound, the outcome in the assay with H9 [2] was inactive.
On to `Cc1cn([C@H]2C[C@H](F)[C@@H](CO)O2)c(=O)[nH]c1=O`, for which, in the assay on H9 [5], the outcome was Active.
On to `Cc1cn2c(nc1=O)O[C@@H]1[C@H](F)[C@H]2O[C@@H]1COC(=O)c1ccccc1`, for which the IC50 with HL-60 [1] and with HL-60 [3] was more than 1 mM in each case. In addition, the result in the assay on H9 [2] was inactive.
Turning to `Cc1cn([C@@H]2O[C@H](CO)C[C@H]2F)c(=O)[nH]c1=O`, the IC50 in the assay with HL-60 [1] and in the assay on HL-60 [3] was more than 1 mM throughout. Further, in the assay on H9 [2], the outcome was inactive.
Consider `Cc1cn(C2OC(COC(=O)c3ccccc3)C(F)C2F)c(=O)[nH]c1=S` (centres undefined), for which the IC50 in the assay on HL-60 [1] and with HL-60 [3] was more than 1 mM each time. In addition, in the assay with H9 [2], the result was inactive.
For the compound `Cc1cn(C2OC(CO)C(F)C2F)c(=O)nc1N` (centres undefined), the figures for the half-maximal inhibitory concentration (IC50) in the assay with HL-60 [1] and in the assay on HL-60 [3] were 0.234 mM and 0.123 mM, respectively. Also, in the assay on H9 [2], the result was inactive.
Consider `Cc1cn([C@@H]2O[C@H](COC(c3ccccc3)(c3ccccc3)c3ccccc3)[C@@H]3O[C@@H]32)c(=O)[nH]c1=O`, for which the IC50 in the assay on HL-60 [1] and in the assay on HL-60 [3] was more than 1 mM throughout. In addition, the result with H9 [2] was inactive.
